Here are results for 16 compounds from ChEMBL document CHEMBL2390952, “Novel triazolo-pyrrolopyridines as inhibitors of Janus kinase 1” (Bioorg Med Chem Lett, 2013).

For one series, the species on record is Homo sapiens. Description: Selectivity ratio of Ki for JAK2 (unknown origin) to Ki for JAK1 (unknown origin). Summed up: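 Biochemical JAK enzyme assay giving Ki, reported as the arithmetic mean of at least three separate determinations. Selectivity is taken as JAK2 Ki divided by JAK1 Ki.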
The nature of series [1]: Lipophilicity, log D of the compound at pH 7.2. The series is classed as physicochemical. As to conditions: buffer. Summed up:
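Log D determined experimentally at pH 7.2.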

The target of series [2] is Tyrosine-protein kinase JAK2 (Homo sapiens, UniProt O60674). Description: Inhibition of JAK2 (unknown origin).
Chain of Tyrosine-protein kinase JAK2 (O60674 whole entry): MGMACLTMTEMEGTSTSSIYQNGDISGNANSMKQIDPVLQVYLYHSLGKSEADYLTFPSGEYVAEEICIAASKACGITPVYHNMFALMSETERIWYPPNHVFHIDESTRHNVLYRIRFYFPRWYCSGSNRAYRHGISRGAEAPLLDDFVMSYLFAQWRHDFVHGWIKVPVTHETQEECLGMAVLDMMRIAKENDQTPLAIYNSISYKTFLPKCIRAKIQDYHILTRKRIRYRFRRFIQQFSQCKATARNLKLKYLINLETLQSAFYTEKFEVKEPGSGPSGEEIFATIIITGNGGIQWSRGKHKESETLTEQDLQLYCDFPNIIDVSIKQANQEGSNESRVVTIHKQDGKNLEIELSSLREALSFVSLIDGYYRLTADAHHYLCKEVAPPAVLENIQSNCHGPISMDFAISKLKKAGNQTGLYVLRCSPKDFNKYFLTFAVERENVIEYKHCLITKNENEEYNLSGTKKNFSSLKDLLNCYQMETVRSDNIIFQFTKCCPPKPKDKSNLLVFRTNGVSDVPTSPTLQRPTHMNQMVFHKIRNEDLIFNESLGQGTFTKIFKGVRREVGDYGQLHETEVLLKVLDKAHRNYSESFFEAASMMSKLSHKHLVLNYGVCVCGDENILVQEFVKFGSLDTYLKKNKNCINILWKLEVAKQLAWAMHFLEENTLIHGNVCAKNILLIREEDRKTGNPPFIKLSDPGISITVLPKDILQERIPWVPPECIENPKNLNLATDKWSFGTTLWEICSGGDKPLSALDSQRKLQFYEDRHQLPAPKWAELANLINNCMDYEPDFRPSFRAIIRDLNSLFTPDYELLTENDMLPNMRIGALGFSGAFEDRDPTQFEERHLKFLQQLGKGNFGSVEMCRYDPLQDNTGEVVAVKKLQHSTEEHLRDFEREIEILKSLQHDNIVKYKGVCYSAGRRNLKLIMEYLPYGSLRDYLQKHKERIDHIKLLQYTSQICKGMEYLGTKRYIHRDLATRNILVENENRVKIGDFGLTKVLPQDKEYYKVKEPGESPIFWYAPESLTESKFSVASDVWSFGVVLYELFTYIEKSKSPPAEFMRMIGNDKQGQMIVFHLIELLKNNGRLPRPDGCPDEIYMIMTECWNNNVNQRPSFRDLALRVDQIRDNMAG
The target in series [3] is T1, Tyrosine-protein kinase JAK1 (Homo sapiens, UniProt P23458). Put plainly: Inhibition of JAK1 (unknown origin).
T1 sequence (P23458 whole entry): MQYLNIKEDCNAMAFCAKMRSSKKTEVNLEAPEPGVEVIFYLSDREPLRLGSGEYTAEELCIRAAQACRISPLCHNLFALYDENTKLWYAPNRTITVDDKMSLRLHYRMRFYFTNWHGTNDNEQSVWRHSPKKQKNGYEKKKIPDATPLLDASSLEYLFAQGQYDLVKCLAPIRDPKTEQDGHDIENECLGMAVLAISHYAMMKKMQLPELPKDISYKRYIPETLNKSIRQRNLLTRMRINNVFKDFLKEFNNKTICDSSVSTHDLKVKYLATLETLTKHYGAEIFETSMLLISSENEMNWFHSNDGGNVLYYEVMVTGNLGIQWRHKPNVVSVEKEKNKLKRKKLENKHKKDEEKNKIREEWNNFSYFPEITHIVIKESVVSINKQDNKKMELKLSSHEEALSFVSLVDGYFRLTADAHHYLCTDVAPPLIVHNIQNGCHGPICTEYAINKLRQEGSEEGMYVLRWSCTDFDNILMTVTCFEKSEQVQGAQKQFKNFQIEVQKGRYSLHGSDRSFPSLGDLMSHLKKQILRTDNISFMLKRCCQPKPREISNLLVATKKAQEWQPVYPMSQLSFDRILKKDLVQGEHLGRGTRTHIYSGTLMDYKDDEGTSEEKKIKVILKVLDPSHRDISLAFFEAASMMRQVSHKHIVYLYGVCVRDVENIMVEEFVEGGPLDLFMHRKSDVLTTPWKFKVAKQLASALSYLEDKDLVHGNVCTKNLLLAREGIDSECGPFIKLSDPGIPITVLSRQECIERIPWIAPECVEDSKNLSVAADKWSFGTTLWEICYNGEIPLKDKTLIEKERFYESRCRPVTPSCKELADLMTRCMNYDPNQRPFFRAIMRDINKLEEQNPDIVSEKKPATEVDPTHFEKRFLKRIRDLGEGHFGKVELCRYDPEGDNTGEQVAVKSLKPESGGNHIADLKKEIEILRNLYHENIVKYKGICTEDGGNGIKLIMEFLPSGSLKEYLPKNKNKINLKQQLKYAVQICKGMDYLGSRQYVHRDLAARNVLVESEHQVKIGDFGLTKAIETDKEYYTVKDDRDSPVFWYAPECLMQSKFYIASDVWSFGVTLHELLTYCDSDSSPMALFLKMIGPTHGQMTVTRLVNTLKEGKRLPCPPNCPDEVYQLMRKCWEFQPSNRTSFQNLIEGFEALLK
Series [4] in a line: Half life in human liver microsomes. The series is classed as ADME, Microsome. Summed up: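 Half-life measured by incubation with in vitro preparations of human liver microsomes.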
For the next series, the system named is TF-1. Description: Selectivity ratio of EC50 for JAK2-mediated STAT5 phosphorylation in EPO-induced human TF1 cells to EC50 for JAK1-mediated STAT3 phosphorylation in IL6-induced human TF1 cells. The format is cell-based.
Series [5] concerns the target T1, Tyrosine-protein kinase JAK1. Description: Inhibition of JAK1-mediated STAT3 phosphorylation in IL6-induced human TF1 cells. The series is classed as cell-based, TF-1.

As for `c1cc2c(ncc3nnn(C4CCNCC4)c32)[nH]1`, in the series filed under Homo sapiens, the Ratio Ki was found to be 3.2. Further, the logD in series [1] is -0.35. In addition, the Ki in series [2] was 669 nM; in series [3], 210 nM.

With `COC(=O)N[C@@H]1CC[C@@H](n2nnc3cnc4[nH]ccc4c32)C1` (racemic), the Ratio Ki in the series filed under Homo sapiens was determined as 2.8. In series [4], the half-life was 4.3 h. The log distribution coefficient (logD) in series [1] came to 1.98. Also, in the series on TF-1, the Ratio EC50 turned out to be 6.8. This compound also yielded an EC50 in series [5] of 395 nM. The Ki in series [2] is 33 nM; in series [3], 12 nM.

In the case of `c1ccc(CN2CCC[C@@H](n3nnc4cnc5[nH]ccc5c43)C2)cc1`, the Ratio Ki in the series filed under Homo sapiens amounted to 1.6. The compound also gave a half-life in series [4] of 0.2 h. The same compound registered a Ki in series [3] of 25 nM.

For the compound `F[C@H]1CNCC[C@H]1n1nnc2cnc3[nH]ccc3c21` (racemic), the Ratio Ki in the series listed under Homo sapiens is 2.3. The compound also came in with a logD in series [1] of 0.27. In addition, the inhibition constant Ki in series [2] was found to be 446 nM; in series [3], 198 nM.

Consider `CC(C)CC(=O)N[C@H]1CC[C@H](n2nnc3cnc4[nH]ccc4c32)CC1`, for which, in the series listed under Homo sapiens, the Ratio Ki turned out to be 3.6. In series [4], this compound gave a half-life of 3.7 h. In addition, the logD in series [1] was found to be 2.7. Further, in the series on TF-1, the Ratio EC50 is 5. Besides, the EC50 in series [5] came to 350 nM. For the same compound, the results for the Ki in series [2] and in series [3] were 17 nM and 4.7 nM, respectively.

Consider `CC1(n2nnc3cnc4[nH]ccc4c32)CCN(CCC#N)CC1`, for which, in the series filed under Homo sapiens, the Ratio Ki was 3.1. The compound also gave a half-life in series [4] of 4.8 h. Moreover, in series [1], the log distribution coefficient (logD) turned out to be 1.92. The results for the Ki in series [2] and in series [3] were 487 nM and 156 nM, respectively.

As for `c1cncc(CN2CCC(n3nnc4cnc5[nH]ccc5c43)CC2)c1`, the Ratio Ki in the series filed under Homo sapiens was 1.7. This compound also had a half-life in series [4] of 0.7 h. This compound also had a pH-dependent lipophilicity (logD) in series [1] of 2.03. Also, the Ratio EC50 with TF-1 was 2.7. The compound further displayed a half-maximal effective concentration (EC50) in series [5] of 414 nM. Also, the Ki in series [2] amounted to 28 nM; in series [3], 16 nM.

Consider `c1cc2c(ncc3nnn(CC4CCNCC4)c32)[nH]1`, for which the Ratio Ki in the series filed under Homo sapiens stood at 1.7. The same compound showed a half-life in series [4] of 1.3 h. For the same compound, the Ki stood at 1230 nM in series [2] and 745 nM in series [3].

As for `CC(C)(C)OC(=O)N[C@@H]1CC[C@@H](n2nnc3cnc4[nH]ccc4c32)C1`, the Ratio Ki in the series listed under Homo sapiens was 4.2. This compound had a half-life in series [4] of 0.9 h. This compound also registered a logD in series [1] of 3.53. The Ratio EC50 in the series with TF-1 is 4.3. In series [5], this compound had an EC50 of 127 nM. The Ki came out at 10 nM in series [2] and 2.4 nM in series [3].

On to `O[C@H]1CC[C@H](n2nnc3cnc4[nH]ccc4c32)CC1`, for which the half-life in series [4] is 1.2 h. In series [1], this compound returned a logD of 1.76.

In the case of `F[C@@H]1CNCC[C@H]1n1nnc2cnc3[nH]ccc3c21` (racemic), the Ratio Ki in the series filed under Homo sapiens stood at 2.7. In series [4], this compound gave a half-life of 15 h. This compound displayed a logD in series [1] of 0.77. In addition, the Ki is 57 nM in series [2] and 21 nM in series [3].

On to `CN1CCC[C@H]1C(=O)N1CCC(n2nnc3cnc4[nH]ccc4c32)CC1`, for which the Ratio Ki in the series listed under Homo sapiens is 5.9. Besides, the half-life in series [4] is 1.1 h. For the same compound, the Ki in series [2] was 721 nM; in series [3], 121 nM.

For `CC(C)(C)OC(=O)N[C@H]1CC[C@H](n2nnc3cnc4[nH]ccc4c32)CC1`, the Ratio Ki in the series filed under Homo sapiens came to 3.3. In series [4], this compound had a half-life of 1 h. In series [1], this compound came in with a logD of 3.58. Further, the Ki in series [2] was found to be 401 nM; in series [3] it was 120 nM.

In series [4], `N[C@H]1CC[C@H](n2nnc3cnc4[nH]ccc4c32)CC1` showed a half-life of 1.1 h. In series [1], this compound yielded a logD of -0.24.

Regarding `N#CCCO[C@H]1CC[C@H](n2nnc3cnc4[nH]ccc4c32)CC1`, the half-life in series [4] was 5.8 h. The same compound displayed a logD in series [1] of 1.36. The Ki in series [3] is more than 3760 nM.

Regarding `c1ccc(CN2CCC(n3nnc4cnc5[nH]ccc5c43)CC2)cc1`, the Ratio Ki in the series listed under Homo sapiens was determined as 2. In addition, the half-life in series [4] is 0.5 h. Further, the Ratio EC50 in the series with TF-1 was found to be 3.4. For the same compound, the EC50 in series [5] is 121 nM. The Ki in series [2] is 15 nM; in series [3], 8.5 nM.
